# Source: paper PMC7717452 (Journal of Enzyme Inhibition and Medicinal Chemistry, 2020)
# Where “and” joins values, the source holds several entries; their conditions need not be identical. Identical values can stand only once. Like-named read-outs stand apart in the source and are kept apart here.
# Experiments:
# [1] = target: T1, LiTryS (Leishmania infantum, UniProt A4I2Z3); conditions: read-out: Ki, nucleotide-binding site of the enzyme; ADP; cited from earlier work
# T1 sequence (A4I2Z3 1-652): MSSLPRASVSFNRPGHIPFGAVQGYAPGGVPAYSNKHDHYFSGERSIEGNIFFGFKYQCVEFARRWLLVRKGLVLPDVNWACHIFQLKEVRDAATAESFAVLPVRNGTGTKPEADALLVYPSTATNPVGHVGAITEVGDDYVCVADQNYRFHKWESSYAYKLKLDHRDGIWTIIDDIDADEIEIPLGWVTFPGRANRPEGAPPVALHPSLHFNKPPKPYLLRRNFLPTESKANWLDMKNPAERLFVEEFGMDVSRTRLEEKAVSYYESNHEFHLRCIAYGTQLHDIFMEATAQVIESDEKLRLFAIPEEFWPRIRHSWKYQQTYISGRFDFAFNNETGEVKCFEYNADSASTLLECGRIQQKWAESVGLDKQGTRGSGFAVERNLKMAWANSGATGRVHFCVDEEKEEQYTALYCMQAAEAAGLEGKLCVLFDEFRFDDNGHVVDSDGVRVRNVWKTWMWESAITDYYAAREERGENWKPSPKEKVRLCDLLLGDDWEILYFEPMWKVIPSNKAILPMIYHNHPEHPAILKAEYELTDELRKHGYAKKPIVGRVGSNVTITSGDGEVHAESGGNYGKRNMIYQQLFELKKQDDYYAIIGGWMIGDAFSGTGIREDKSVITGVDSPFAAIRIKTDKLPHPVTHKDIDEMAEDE
# [2] = system: L. braziliensis amastigotes; experiment: Macrophage infection assay, L. braziliensis amastigotes; type: cell-based, Leishmania braziliensis; conditions: for SI, L. braziliensis amastigotes: selectivity index, macrophage CC50 and amastigote EC50
# How it was run: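 J774 macrophages were plated on coverslips at 1 × 10^5 cells/mL in DMEM with 1% FBS. They were infected with stationary-phase L. braziliensis promastigotes (MHOM/BR/01/BA788; 1:20) for 2 h at room temperature, then 22 h at 35 °C. After washing, cells got test compound (5 or 10 µM, or 10–0.01 µM) in 1% DMSO for 24 h at 37 °C and 5% CO2. Cells were EtOH-fixed and DAPI-stained, and 100–200 macrophages were imaged. % infected cells is relative to DMSO.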
# [3] = system: L. infantum amastigotes; experiment: Macrophage infection assay, L. infantum amastigotes; type: cell-based, Leishmania infantum; conditions: for SI, L. infantum amastigotes: selectivity index, macrophage CC50 and amastigote EC50
# How it was run: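 J774 macrophages on coverslips (1 × 10^5 cells/mL, DMEM with 1% FBS) were infected with stationary-phase L. infantum promastigotes (1:20) for 2 h at room temperature, then 22 h at 37 °C. After washing, test compound (10–0.01 µM, up to seven concentrations, at least duplicates, 1% DMSO) was added for 24 h at 37 °C. DAPI-stained infected cells were counted by microscopy relative to DMSO. EC50 came from a four-parameter sigmoid fit.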
# [4] = target: T2, TbTryS (Trypanosoma brucei brucei, UniProt Q8IEX1); experiment: TryS activity end-point assay; type: biochemical
# T2 sequence (Q8IEX1 1-627): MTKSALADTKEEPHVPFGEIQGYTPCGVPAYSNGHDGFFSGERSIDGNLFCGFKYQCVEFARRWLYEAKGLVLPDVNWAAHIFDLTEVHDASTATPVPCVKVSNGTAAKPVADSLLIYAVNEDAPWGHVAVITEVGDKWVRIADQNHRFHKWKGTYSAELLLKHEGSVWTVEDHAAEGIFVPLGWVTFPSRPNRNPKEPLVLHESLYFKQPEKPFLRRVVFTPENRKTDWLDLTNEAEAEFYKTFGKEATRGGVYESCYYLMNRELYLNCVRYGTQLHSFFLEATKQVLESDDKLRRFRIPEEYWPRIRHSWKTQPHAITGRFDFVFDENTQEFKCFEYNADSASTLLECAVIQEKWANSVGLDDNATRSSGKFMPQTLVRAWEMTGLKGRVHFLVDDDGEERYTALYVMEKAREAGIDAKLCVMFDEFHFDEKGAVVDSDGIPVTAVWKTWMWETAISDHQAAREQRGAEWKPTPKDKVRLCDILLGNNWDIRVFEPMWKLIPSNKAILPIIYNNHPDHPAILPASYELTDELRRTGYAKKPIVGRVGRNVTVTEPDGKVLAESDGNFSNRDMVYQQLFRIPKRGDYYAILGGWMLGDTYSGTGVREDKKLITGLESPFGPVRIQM
# How it was run: (§1)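 Recombinant TryS end-point assay in 100 mM HEPES pH 7.4 with 5 mM DTT, 10 mM MgSO4 and 0.5 mM EDTA. ATP was 150 µM and spermidine 2 mM. GSH was 0.25 mM for LiTryS, 0.05 mM for TbTryS and 0.57 mM for TcTryS. Enzyme started the reaction and BIOMOL Green stopped it after 15 min. A650 was read after 20 min at room temperature. Values were corrected with no-enzyme blanks and for compound interference with phosphate. At least quadruplicates; IC50 is given ± 2σn-1.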
# [5] = target: T3, LiTryS (Leishmania infantum trypanothione synthetase) (Leishmania infantum, UniProt A4I2Z3); experiment: TryS activity end-point assay; type: biochemical; conditions: for IC50: ± 2σ, ∼30 assumed for 50 ± 5% inhibition at 30 µM
# T3 sequence (A4I2Z3 1-652): T1 sequence (A4I2Z3 1-652)
# How it was run: as §1
# [6] = target: T4, TcTryS (Trypanosoma cruzi, UniProt Q9GT49); experiment: TryS activity end-point assay; type: biochemical; conditions: for IC50: IC50 value, TcTryS, ± 2σ, ~30 assumed for 50 ± 5% inhibition at 30 µM
# T4 sequence (Q9GT49 1-647): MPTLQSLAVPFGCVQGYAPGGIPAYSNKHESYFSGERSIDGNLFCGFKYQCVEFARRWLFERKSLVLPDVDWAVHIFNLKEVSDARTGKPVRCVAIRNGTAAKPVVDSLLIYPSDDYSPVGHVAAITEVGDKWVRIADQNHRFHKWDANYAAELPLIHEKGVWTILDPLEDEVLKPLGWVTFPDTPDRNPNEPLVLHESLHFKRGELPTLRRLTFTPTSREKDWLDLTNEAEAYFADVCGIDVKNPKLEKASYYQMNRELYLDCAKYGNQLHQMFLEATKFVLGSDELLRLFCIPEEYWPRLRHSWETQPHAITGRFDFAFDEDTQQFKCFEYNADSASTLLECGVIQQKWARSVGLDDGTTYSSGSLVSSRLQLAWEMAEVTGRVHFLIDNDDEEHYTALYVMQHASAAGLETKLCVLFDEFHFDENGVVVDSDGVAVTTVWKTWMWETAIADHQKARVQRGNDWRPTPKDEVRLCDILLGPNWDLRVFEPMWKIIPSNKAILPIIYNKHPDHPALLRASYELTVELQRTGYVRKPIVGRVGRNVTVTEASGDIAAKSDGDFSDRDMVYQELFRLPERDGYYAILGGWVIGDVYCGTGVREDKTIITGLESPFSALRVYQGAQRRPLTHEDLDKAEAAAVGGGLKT
# How it was run: as §1
# [7] = system: Mouse macrophages from the cell line J774; experiment: Cytotoxicity assay; type: cell-based; conditions: 24 h, non-infected J774
# How it was run: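 J774 mouse macrophages were grown in DMEM with 10% FBS and penicillin/streptomycin at 37 °C in humidified 5% CO2. Cells were seeded at 6 × 10^4 cells/mL and exposed the next day for 24 h to test compound at 100 to 0.001 µM (200 µM for one compound). The WST-1 signal was read at A450. % cytotoxicity was calculated against DMSO-treated and untreated cells, and CC50 is given ± σn–1.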
# [8] = system: L. infantum amastigotes (WT and sKO); experiment: Intracellular low molecular mass thiols, amastigotes in J774 macrophages; type: cell-based, Leishmania infantum; conditions: 1 µM, 24 h, vs non-treated control
# How it was run: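 J774 macrophages at 50% confluence were infected with stationary-phase L. infantum WT or single knockout promastigotes (1:40) for 2 h at room temperature, then 22 h at 37 °C. After washing, cells were treated or not with 1 µM test compound for 24 h. Thiols were reduced with NaBH4, labelled with monobromobimane, then separated by C18 HPLC against standards. Non-infected macrophage GSH was subtracted, and values are fold-change versus non-treated. At least duplicates; t-test.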
# [9] = target: T1, LiTryS; experiment: Kinetic assays for LiTryS; type: biochemical; conditions: double reciprocal plots
# How it was run: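 LiTryS in 100 mM HEPES pH 7.4, 10 mM MgSO4, 0.5 mM EDTA, 5 mM DTT at 28 °C. Enzyme-started, linear 15 min, colorimetric stop, A650 after 20 min. Variable GSH 100–3 µM (SP 13 mM, ATP 200 µM); ATP 200–6 µM (SP 13 mM, GSH 250 µM); SP 13–0.41 mM or GSP 250–7.8 µM (ATP 200 µM, GSH 250 µM).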
# [10] = system: L. infantum promastigotes (WT and TryS sKO); experiment: Intracellular low molecular mass thiols, promastigotes; type: cell-based, Leishmania infantum; conditions: 7 µM, 24 h
# How it was run: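 L. infantum promastigotes (MHOM MA67I7MAP263, WT or TryS single knockout) were seeded at 5 × 10^5/mL in RPMI at 28 °C with 7 µM test compound or 1% DMSO for 24 h. Thiols were reduced with 70 mM NaBH4 in 40 mM HEPES pH 8.0, labelled with 2 mM monobromobimane (70 °C, 3 min) and acid-extracted. They were separated by C18 HPLC against GSH/T(SH)2 standards (2.5–75 nmol), and peak areas are given as % of untreated WT. At least duplicates; unpaired t-test.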
# [11] = 30 µM, NA = not active (enzyme activity > 95%)
structure (smiles),measurement,setting,value
Nc1ncnc2c1ncn2[C@@H]1O[C@H](COP(=O)(O)OP(=O)(O)O)[C@@H](O)[C@H]1O [ADP],Ki,[1],90 µM
"C[C@@H]1[C@H](O)[C@@H](C)/C=C/C=C/C=C/C=C/C=C/C=C/C=C/[C@H](O[C@@H]2O[C@H](C)[C@@H](O)[C@H](N)[C@@H]2O)C[C@@H]2O[C@](O)(C[C@@H](O)C[C@@H](O)[C@H](O)CC[C@@H](O)C[C@@H](O)CC(=O)O[C@H]1C)C[C@H](O)[C@H]2C(=O)O [Amphotericin B, reference compound]","SI, L. braziliensis amastigotes",[2],59
same,"SI, L. infantum amastigotes",[3],100
"O=C1Cc2c([nH]c3ccc(Br)cc23)-c2ccc(Cl)cc2N1 [Compound 1, 3-Chlorokenpaullone]","% TryS inhibition at 30 µM, TbTryS",[4]; [11],inactive
same,"% TryS inhibition at 30 µM, LiTryS",[5]; [11],inactive
same,"% TryS inhibition at 30 µM, TcTryS",[6]; [11],inactive
same,"% cytotoxicity at 200 µM, macrophages",[7]; 200 µM,0 at 200 µM %
O=C(CN1C(=O)Cc2c([nH]c3ccc(Br)cc23)-c2ccc(Cl)cc21)Nc1nncs1 [Compound 16],IC50,"[5]; IC50 value, LiTryS",~30 µM
same,IC50,[6],30 µM
Cl.O=C(CN1C(=O)Cc2c([nH]c3ccc(Br)cc23)-c2ccc(Cl)cc21)N1CCNCC1 [Compound 20],% infection by L. braziliensis at 5 µM,"[2]; 5 µM, 24 h, relative to infected non-treated macrophages",15% and 15 ± 1 at 5 µM %
same,"SI, L. braziliensis amastigotes",[2],≥ 21
same,IC50,"[4]; IC50 value, TbTryS, ± 2σ, ~30 assumed for 50 ± 5% inhibition at 30 µM",~30 µM
same,IC50,"[5]; IC50 value, LiTryS",0.3 µM
same,"GSH accumulation, WT amastigotes",[8],16 fold
same,"GSH accumulation, sKO amastigotes",[8],10 fold
same,"T(SH)2 depletion, WT amastigotes",[8],about 40%
same,"T(SH)2 depletion, sKO amastigotes",[8],~82%
same,"SI, L. infantum amastigotes",[3],9
same,Inhibition mode with respect to ATP and GSH,[9]; ATP or GSH variable,uncompetitive inhibition
same,Inhibition mode with respect to SP and GSP,[9]; SP or GSP variable,competitive inhibition
same,CC50,"[7]; read-out: CC50, macrophages",8.1 ± 0.1 µM
same,"T(SH)2 decrease, WT promastigotes",[10]; WT cells,88%
same,"T(SH)2 content, sKO promastigotes","[10]; sKO cells, detection limit 0.5 nmol T(SH)2/100 million cells",undetectable
"CN1CCN(C(=O)CN2C(=O)Cc3c([nH]c4ccc(Br)cc34)-c3ccc(Cl)cc32)CC1 [Compound 21, 9-Bromo-3-chloro-5-[2-(4-methylpiperazin-1-yl)-2-oxoethyl]-7,12-dihydrobenzo[2,3]azepino[4,5-b]indol-6(5H)one]",% infection by L. braziliensis at 10 µM,"[2]; 10 µM, 24 h, relative to infected non-treated macrophages",65 ± 7%
same,"SI, L. braziliensis amastigotes",[2],5
same,IC50,"[5]; read-out: IC50 value, LiTryS",0.4 ± 0.1 µM
same,EC50,"[3]; read-out: EC50, amastigotes L. infantum, intracellular amastigotes in J774, 24 h",1000 ± 500 nM
CC(C)(C)OC(=O)N1CCN(CCNC(=O)CN2C(=O)Cc3c([nH]c4ccc(Br)cc34)-c3ccc(Cl)cc32)CC1 [Compound 34],IC50,"[5]; IC50 value, LiTryS",~30 µM
same,IC50,[6],20 µM
CC(C)(C)OC(=O)NCCCCNC(=O)CN1C(=O)Cc2c([nH]c3ccc(Br)cc23)-c2ccc(Cl)cc21 [Compound 36],IC50,"[5]; IC50 value, LiTryS",~30 µM
same,IC50,[6],25 µM
